In ChEMBL document CHEMBL3352173, “Optimization of pyrrolamide topoisomerase II inhibitors toward identification of an antibacterial clinical candidate (AZD5099)” (J Med Chem, 2014):
In brackets after ≈: the same amount, converted by molar mass.

Key:
Enterococcus faecalis [1] = assay: Antimicrobial activity against vancomycin-resistant Enterococcus faecalis by broth microdilution/CLSI method; assay type: functional
Haemophilus influenzae [2] = assay: Antimicrobial activity against amoxicillin-resistant Haemophilus influenzae by broth microdilution/CLSI method; assay type: functional
Staphylococcus aureus [3] = assay: Antimicrobial activity against methicillin-resistant Staphylococcus aureus by broth microdilution/CLSI method; assay type: functional
Staphylococcus aureus [4] = assay: Antimicrobial activity against Staphylococcus aureus by broth microdilution/CLSI method; assay type: functional
Haemophilus influenzae [5] = assay: Antimicrobial activity against Haemophilus influenzae by broth microdilution/CLSI method; assay type: functional; details: Haemophilus influenzae; for MIC: read-out: MIC
Enterococcus faecalis [6] = assay: Antimicrobial activity against Enterococcus faecalis by broth microdilution/CLSI method; assay type: functional
Enterococcus faecium = assay: Antimicrobial activity against Enterococcus faecium by broth microdilution/CLSI method; assay type: functional
[7] = Clearance in rat at 10 mg/kg, iv; assay type: ADME, organism-based; design: dose 10 mg/kg, route intravenous; details: in vivo
[8] = Bioavailability in dog at 10 mg/kg, iv; assay type: ADME, organism-based, Canis lupus familiaris; details: plasma
Staphylococcus aureus [9] = assay: Antimicrobial activity against methicillin-sensitive Staphylococcus aureus by broth microdilution/CLSI method; assay type: functional; details: Staphylococcus aureus; read-out: MIC
[10] = Percentage unbound in human plasma; assay type: ADME, cell-free
DNA gyrase subunit B = DNA gyrase subunit B (Staphylococcus aureus, UniProt P0A0K8); assay: Inhibition of ATPase activity of Staphylococcus aureus GyrB
In short: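 IC50 was determined against S. aureus GyrB in the routine screening assay. The enzyme concentration limits resolution below 10 nM.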

[11] = Octanol-phosphate buffer distribution coefficient, log D of the compound at pH 7.4 by shake flask method; assay type: physicochemical
Streptococcus pyogenes = assay: Antimicrobial activity against Streptococcus pyogenes by broth microdilution/CLSI method; assay type: functional
Moraxella catarrhalis = assay: Antimicrobial activity against Moraxella catarrhalis by broth microdilution/CLSI method; assay type: functional; details: Moraxella catarrhalis; read-out: MIC
Staphylococcus aureus [12] = assay: Antimicrobial activity against methicillin, quinolone-resistant Staphylococcus aureus by broth microdilution/CLSI method; assay type: functional; details: Staphylococcus aureus; read-out: MIC
[13] = Ratio of MIC for methicillin, quinolone-resistant Staphylococcus aureus to fraction unbound in human plasma; assay type: ADME
[14] = Clearance in dog at 10 mg/kg, iv; assay type: ADME, organism-based, Canis lupus familiaris; design: dose 10 mg/kg, route intravenous; details: plasma
[15] = Percentage unbound in rat plasma; assay type: ADME, cell-free
[16] = Percentage unbound in mouse plasma; assay type: ADME, cell-free
Escherichia coli [17] = assay: Antimicrobial activity against wild-type Escherichia coli Eco523 by broth microdilution/CLSI method; assay type: functional; details: Escherichia coli, Eco523; read-out: MIC
Streptococcus pneumoniae = assay: Antibacterial activity against Streptococcus pneumoniae by broth microdilution/CLSI method; assay type: functional; details: Streptococcus pneumoniae; read-out: MIC
[18] = Solubility of the compound; assay type: physicochemical
Escherichia coli [19] = assay: Antimicrobial activity against Escherichia coli tolC- by broth microdilution/CLSI method; assay type: functional; details: Escherichia coli; read-out: MIC
[20] = Dissociation constant, pKa of the compound; assay type: physicochemical
[21] = Percentage unbound in dog plasma; assay type: ADME, cell-free, Canis lupus familiaris
Staphylococcus aureus [22] = assay: Antibacterial activity against methicillin-sensitive Staphylococcus aureus ARC516 infected in neutropenic CD1 mouse thigh model assessed as decrease in bacterial viable counts at 30 mg/kg, ip q6; assay type: functional; details: route intraperitoneal
In short: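 Read-out is viable CFU recovered from the infected thigh after treatment. The change is expressed as log CFU relative to the bacterial burden at the start of treatment (the pre-treatment inoculum). Untreated infected controls are run in parallel and counted over the same infection-to-treatment interval.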

[23] = Bioavailability in CD1 mouse at 10 mg/kg, […]; assay type: ADME, organism-based; details: in vivo
[24] = Clearance in TR-negative Wistar rat at 10 mg/kg, iv; assay type: ADME, organism-based; design: dose 10 mg/kg, route intravenous; details: in vivo
[25] = Clearance in CD1 mouse at 10 mg/kg, iv; assay type: ADME, organism-based; design: dose 10 mg/kg, route intravenous; details: in vivo
Staphylococcus aureus [26] = assay: Antibacterial activity against methicillin-sensitive Staphylococcus aureus ARC516 infected in ip dosed neutropenic CD1 mouse thigh model assessed as decrease in bacterial viable counts treated for q6; assay type: functional; details: ARC516, Thigh muscle
[27] = Bioavailability in Wistar rat at 10 mg/kg, […]; assay type: ADME, organism-based; details: in vivo
[28] = Clearance in Wistar rat at 10 mg/kg, iv; assay type: ADME, organism-based; design: dose 10 mg/kg, route intravenous; details: in vivo
Mus musculus [29] = assay: fAUC in methicillin-sensitive Staphylococcus aureus ARC516 infected in neutropenic CD1 mouse thigh model at 30 mg/kg, ip q6; assay type: ADME, organism-based; design: dose 30 mg/kg, route intraperitoneal; details: in vivo
[30] = AUC in methicillin-sensitive Staphylococcus aureus ARC516 infected in neutropenic CD1 mouse thigh model at 30 mg/kg, ip q6; assay type: ADME, organism-based; design: dose 30 mg/kg, route intraperitoneal; details: in vivo
[31] = target: T1, ATP-binding cassette sub-family C member 2 (Homo sapiens, UniProt Q92887); assay: Stimulation of ATPase activity of human MRP2 assessed as inorganic phosphate
Mus musculus [32] = assay: fAUC in methicillin-sensitive Staphylococcus aureus ARC516 infected in neutropenic CD1 mouse thigh model at 30 mg/kg, ip q24; assay type: ADME, organism-based; design: dose 30 mg/kg, route intraperitoneal; details: in vivo
[33] = AUC in methicillin-sensitive Staphylococcus aureus ARC516 infected in neutropenic CD1 mouse thigh model at 30 mg/kg, ip q24; assay type: ADME, organism-based; design: dose 30 mg/kg, route intraperitoneal; details: in vivo
[34] = target: T1, ATP-binding cassette sub-family C member 2; assay: Inhibition of ATPase activity of human MRP2 assessed as inorganic phosphate
Staphylococcus aureus [35] = assay: Antibacterial activity against methicillin-sensitive Staphylococcus aureus ARC516 infected in ip dosed neutropenic CD1 mouse thigh model assessed as decrease in bacterial viable counts treated for q24; assay type: functional; details: ARC516, Thigh muscle
Staphylococcus aureus [36] = assay: Antibacterial activity against methicillin-sensitive Staphylococcus aureus ARC516 infected in neutropenic CD1 mouse thigh model assessed as decrease in bacterial viable counts at 30 mg/kg, ip q24; assay type: functional; details: route intraperitoneal
[37] = target: T2, ATP-binding cassette sub-family C member 2 (Rattus norvegicus, UniProt Q63120); assay: Stimulation of ATPase activity of rat Mrp2 assessed as inorganic phosphate
[38] = target: T2, ATP-binding cassette sub-family C member 2; assay: Inhibition of ATPase activity of rat Mrp2 assessed as inorganic phosphate

DNA gyrase subunit B, sequence (P0A0K8 whole entry): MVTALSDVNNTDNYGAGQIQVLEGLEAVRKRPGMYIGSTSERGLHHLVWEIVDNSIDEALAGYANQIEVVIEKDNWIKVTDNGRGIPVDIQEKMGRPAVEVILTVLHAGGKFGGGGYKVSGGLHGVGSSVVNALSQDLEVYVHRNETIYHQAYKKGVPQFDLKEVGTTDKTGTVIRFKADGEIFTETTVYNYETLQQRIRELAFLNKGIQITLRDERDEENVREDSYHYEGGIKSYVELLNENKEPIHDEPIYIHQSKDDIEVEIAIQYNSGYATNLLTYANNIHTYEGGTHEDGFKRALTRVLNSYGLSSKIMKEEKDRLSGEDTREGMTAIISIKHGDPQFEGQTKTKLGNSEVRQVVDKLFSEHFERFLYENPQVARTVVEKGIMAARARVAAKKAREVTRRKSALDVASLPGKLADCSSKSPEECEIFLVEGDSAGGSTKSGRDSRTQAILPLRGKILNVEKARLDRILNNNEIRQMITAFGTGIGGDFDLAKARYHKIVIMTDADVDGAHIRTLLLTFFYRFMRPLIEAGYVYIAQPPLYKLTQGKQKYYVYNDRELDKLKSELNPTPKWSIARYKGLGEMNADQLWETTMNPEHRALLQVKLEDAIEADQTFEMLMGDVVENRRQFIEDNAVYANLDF
T2 sequence (Q63120 whole entry): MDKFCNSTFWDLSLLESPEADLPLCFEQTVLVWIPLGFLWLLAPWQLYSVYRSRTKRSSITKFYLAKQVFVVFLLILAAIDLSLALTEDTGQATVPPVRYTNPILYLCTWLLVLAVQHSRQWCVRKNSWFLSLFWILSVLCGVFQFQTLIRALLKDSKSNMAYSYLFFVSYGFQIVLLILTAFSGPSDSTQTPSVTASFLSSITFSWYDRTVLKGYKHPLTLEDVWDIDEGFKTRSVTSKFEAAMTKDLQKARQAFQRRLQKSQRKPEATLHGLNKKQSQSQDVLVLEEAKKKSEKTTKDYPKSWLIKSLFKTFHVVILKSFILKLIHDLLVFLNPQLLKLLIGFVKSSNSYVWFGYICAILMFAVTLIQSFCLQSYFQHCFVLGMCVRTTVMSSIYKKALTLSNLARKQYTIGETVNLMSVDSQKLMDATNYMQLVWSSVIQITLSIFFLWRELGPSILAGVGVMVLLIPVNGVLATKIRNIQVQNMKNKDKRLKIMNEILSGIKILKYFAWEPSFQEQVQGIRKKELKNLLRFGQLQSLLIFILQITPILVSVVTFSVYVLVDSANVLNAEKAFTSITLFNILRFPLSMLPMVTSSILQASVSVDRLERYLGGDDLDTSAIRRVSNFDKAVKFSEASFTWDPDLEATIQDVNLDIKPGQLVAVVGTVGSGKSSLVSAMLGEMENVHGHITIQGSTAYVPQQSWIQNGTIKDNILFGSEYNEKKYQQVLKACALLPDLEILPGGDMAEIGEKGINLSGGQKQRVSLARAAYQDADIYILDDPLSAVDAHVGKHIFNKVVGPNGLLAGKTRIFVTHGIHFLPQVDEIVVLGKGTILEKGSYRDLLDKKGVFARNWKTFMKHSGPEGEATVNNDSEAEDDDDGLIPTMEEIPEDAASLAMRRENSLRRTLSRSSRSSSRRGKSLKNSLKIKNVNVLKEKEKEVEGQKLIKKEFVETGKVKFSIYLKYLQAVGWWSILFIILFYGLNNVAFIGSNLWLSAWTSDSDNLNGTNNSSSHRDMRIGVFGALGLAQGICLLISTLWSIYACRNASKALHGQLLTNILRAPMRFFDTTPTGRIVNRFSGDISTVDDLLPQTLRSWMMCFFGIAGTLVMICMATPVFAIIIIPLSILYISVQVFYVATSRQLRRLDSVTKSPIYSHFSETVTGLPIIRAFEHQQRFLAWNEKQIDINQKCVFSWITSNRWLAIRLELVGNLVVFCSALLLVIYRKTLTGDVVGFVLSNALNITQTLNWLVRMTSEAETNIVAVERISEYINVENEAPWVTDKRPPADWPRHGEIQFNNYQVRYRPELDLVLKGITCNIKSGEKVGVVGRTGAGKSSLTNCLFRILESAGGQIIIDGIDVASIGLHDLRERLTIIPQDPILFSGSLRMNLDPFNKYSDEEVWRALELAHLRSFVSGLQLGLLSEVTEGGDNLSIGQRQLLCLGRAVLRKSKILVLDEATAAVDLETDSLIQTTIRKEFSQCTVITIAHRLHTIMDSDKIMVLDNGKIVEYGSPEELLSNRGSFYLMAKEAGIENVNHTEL
T1 sequence (Q92887 whole entry): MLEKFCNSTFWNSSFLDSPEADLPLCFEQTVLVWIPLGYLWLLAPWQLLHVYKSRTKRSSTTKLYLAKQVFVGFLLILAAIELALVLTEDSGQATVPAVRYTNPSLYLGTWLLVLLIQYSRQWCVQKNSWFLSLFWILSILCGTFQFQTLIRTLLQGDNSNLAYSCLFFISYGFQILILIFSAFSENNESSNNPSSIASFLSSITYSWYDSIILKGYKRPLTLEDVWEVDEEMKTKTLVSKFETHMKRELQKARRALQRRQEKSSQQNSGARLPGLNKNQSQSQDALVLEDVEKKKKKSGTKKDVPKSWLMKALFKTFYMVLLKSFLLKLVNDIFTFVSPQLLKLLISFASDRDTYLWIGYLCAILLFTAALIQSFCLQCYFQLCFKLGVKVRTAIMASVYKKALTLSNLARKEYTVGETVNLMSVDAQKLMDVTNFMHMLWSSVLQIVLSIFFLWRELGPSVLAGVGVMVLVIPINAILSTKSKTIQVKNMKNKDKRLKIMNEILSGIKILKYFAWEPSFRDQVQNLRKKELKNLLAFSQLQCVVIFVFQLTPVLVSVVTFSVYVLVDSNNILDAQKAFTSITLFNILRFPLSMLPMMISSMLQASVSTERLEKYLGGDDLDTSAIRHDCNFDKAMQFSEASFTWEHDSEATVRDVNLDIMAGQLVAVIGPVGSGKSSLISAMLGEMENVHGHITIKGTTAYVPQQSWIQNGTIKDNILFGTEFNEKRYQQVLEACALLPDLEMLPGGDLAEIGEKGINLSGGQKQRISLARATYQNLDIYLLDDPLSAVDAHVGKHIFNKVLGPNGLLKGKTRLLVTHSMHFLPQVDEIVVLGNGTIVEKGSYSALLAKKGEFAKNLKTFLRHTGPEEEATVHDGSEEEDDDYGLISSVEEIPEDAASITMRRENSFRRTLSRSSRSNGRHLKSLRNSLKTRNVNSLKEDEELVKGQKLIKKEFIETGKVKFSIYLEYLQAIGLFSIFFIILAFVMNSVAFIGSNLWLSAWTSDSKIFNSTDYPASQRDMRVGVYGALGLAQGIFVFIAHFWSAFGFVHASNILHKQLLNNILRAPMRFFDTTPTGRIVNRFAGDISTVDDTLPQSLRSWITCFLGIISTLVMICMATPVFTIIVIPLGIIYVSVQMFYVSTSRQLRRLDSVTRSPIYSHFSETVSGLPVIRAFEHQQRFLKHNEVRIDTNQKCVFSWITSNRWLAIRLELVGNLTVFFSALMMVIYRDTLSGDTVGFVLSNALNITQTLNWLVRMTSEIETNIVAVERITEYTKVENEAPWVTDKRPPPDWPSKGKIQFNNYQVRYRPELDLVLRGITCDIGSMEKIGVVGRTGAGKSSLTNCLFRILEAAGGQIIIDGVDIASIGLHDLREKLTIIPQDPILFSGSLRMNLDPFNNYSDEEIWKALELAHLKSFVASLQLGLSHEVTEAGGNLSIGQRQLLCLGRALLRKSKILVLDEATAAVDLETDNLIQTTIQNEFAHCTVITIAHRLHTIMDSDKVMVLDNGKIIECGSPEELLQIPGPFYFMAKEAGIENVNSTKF

| SMILES | clearance [7] [mL/min/kg] | bioavailability [8] [%] | MIC (Staphylococcus aureus [9]) [µg/mL] | fraction unbound [10] | IC50 (DNA gyrase subunit B) [µM] | logD [11] | MIC (Streptococcus pyogenes) [µg/mL] | MIC (Haemophilus influenzae [5]) [µg/mL] | MIC (Moraxella catarrhalis) [µg/mL] | MIC (Staphylococcus aureus [12]) [µg/mL] | Ratio [13] | clearance [14] [mL/min/kg] | fraction unbound [15] | fraction unbound [16] | MIC (Escherichia coli [17]) [µg/mL] | MIC (Streptococcus pneumoniae) [µg/mL] | solubility [18] [µM] | MIC (Escherichia coli [19]) [µg/mL] | pKa [20] | fraction unbound [21] | further results |
| --- | --- | --- | --- | --- | --- | --- | --- | --- | --- | --- | --- | --- | --- | --- | --- | --- | --- | --- | --- | --- | --- |
| C[C@H]1COc2c(N3CCN(C)CC3)c(F)cc3c(=O)c(C(=O)O)cn1c23.C[C@H]1COc2c(N3CCN(C)CC3)c(F)cc3c(=O)c(C(=O)O)cn1c23.O [LEVOFLOXACIN] | – | – | – | – | – | – | – | – | – | – | – | – | – | – | – | – | – | – | – | – | MIC90 (Enterococcus faecalis [1]): 64 µg/mL; MIC90 (Haemophilus influenzae [2]): 0.015 µg/mL; MIC90 (Staphylococcus aureus [3]): 64 µg/mL; MIC90 (Staphylococcus aureus [4]): 32 µg/mL; MIC90 (Haemophilus influenzae [5]): 0.015 µg/mL; MIC90 (Enterococcus faecalis [6]): 32 µg/mL; MIC90 (Enterococcus faecium): > 128 µg/mL |
| CO[C@H]1CN(c2nc(-c3cnccn3)c(C(=O)O)s2)CC[C@H]1NC(=O)c1[nH]c(C)c(Cl)c1Cl | 2.7 | 18 | 0.031 (≈ 0.0606 µM) | 0.039 | < 0.01 | 1.2 | 0.01 (≈ 0.0196 µM) | 0.13 (≈ 0.254 µM) | 0.008 (≈ 0.0156 µM) | 0.018 (≈ 0.0352 µM) | 0.46 | 0.73 | 0.0715 | 0.074 | > 8 | 0.007 (≈ 0.0137 µM) | 540 (≈ 276 µg/mL) | 0.5 (≈ 0.978 µM) | 5.4 | 0.13 | – |
| CC[C@H]1OC(=O)[C@H](C)[C@@H](O[C@H]2C[C@@](C)(OC)[C@@H](O)[C@H](C)O2)[C@H](C)[C@@H](O[C@@H]2O[C@H](C)C[C@H](N(C)C)[C@H]2O)[C@](C)(O)C[C@@H](C)CN(C)[C@H](C)[C@@H](O)[C@]1(C)O [AZITHROMYCIN] | – | – | – | – | – | – | – | – | – | – | – | – | – | – | – | – | – | – | – | – | MIC90 (Haemophilus influenzae [2]): 2 µg/mL (≈ 2.67 µM); MIC90 (Staphylococcus aureus [4]): > 128 µg/mL; MIC90 (Haemophilus influenzae [5]): 2 µg/mL (≈ 2.67 µM); MIC90 (Enterococcus faecalis [6]): > 128 µg/mL; MIC90 (Enterococcus faecium): > 128 µg/mL |
| CO[C@H]1CN(c2nc(-c3ncccn3)c(C(=O)O)s2)CC[C@H]1NC(=O)c1[nH]c(C)c(Cl)c1Cl | 34 | 100 | 0.09 (≈ 0.176 µM) | 0.096 | < 0.01 | 0.54 | 0.016 (≈ 0.0313 µM) | 0.2 (≈ 0.391 µM) | 0.031 (≈ 0.0606 µM) | 0.12 (≈ 0.235 µM) | 1.25 | 1.9 | 0.19 | 0.18 | 23 (≈ 45 µM) | 0.008 (≈ 0.0156 µM) | 350 (≈ 179 µg/mL) | 0.5 (≈ 0.978 µM) | 5.2 | 0.24 | deltalog10CFU (Staphylococcus aureus [22]): -1.57; bioavailability [23]: 100%; clearance [24]: 9.3 mL/min/kg; clearance [25]: 22 mL/min/kg; MIC (Staphylococcus aureus [26]): 0.06 µg/mL (≈ 0.117 µM); bioavailability [27]: 100%; clearance [28]: 18 mL/min/kg; fAUC (Mus musculus [29]): 6700 ng·h/mL; AUC [30]: 37600 ng·h/mL |
| CO[C@H]1CN(c2nc(-c3ncnn3C)c(C(=O)O)s2)CC[C@H]1NC(=O)c1[nH]c(C)c(Cl)c1Cl | 17 | 70 | 0.063 (≈ 0.122 µM) | 0.032 | < 0.01 | 0.15 | 0.016 (≈ 0.0311 µM) | 0.12 (≈ 0.233 µM) | 0.026 (≈ 0.0505 µM) | 0.04 (≈ 0.0778 µM) | 1.25 | 1.6 | 0.088 | 0.097 | 32 (≈ 62.2 µM) | 0.007 (≈ 0.0136 µM) | 630 (≈ 324 µg/mL) | 0.46 (≈ 0.894 µM) | 4.5 | 0.2 | EC50 [31]: 140 µM; bioavailability [23]: 74%; fAUC (Mus musculus [32]): 19800 ng·h/mL; clearance [25]: 7.4 mL/min/kg; AUC [33]: 204000 ng·h/mL; IC50 [34]: > 200 µM; MIC (Staphylococcus aureus [35]): 0.03 µg/mL (≈ 0.0583 µM); bioavailability [27]: 65%; deltalog10CFU (Staphylococcus aureus [36]): 1.54; EC50 [37]: 110 µM; IC50 [38]: > 200 µM |
